# What was measured:
# Cholinesterase = Cholinesterase (Homo sapiens, UniProt P06276); experiment: Inhibition constant against human Butyrylcholinesterase (hBuChE) using butyrylthiocholine (BuTCh) as substrate
# Liver carboxylesterase 1 [1] = molecular target: T1, Liver carboxylesterase 1 (Oryctolagus cuniculus, UniProt P12337); experiment: Inhibition constant against rabbit liver carboxylesterase (rCE) using nitrophenyl acetate (o-NPA) as substrate
# T1 sequence (P12337 whole entry): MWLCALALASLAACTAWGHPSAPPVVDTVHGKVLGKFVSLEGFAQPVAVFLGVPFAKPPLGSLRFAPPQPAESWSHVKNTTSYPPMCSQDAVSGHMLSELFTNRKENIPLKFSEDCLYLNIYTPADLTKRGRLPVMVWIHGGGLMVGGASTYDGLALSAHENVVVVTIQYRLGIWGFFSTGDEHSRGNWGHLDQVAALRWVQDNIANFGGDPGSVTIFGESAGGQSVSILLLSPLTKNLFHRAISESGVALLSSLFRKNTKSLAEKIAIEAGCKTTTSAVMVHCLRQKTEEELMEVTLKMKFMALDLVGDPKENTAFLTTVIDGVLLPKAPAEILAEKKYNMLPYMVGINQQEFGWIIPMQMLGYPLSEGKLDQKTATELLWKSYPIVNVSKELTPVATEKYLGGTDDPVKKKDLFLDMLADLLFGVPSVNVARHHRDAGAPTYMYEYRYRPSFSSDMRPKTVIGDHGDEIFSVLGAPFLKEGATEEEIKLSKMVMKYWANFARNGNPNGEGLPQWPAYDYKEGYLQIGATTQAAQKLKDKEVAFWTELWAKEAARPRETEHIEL
# Procedure, shortened: (§1)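 Pure rCE prepared per earlier work. Spectrophotometric multiwell assay with 3mM o-NPA. Inhibitor and substrate were dispensed first, then enzyme was added. A420 was read every 15 s for 5 min and compared with no-inhibitor wells. Inhibitor range started at 1 pM. Duplicates, with 50 µM BNPP and DMSO/no-enzyme controls. Ki came from a partially competitive inhibition equation fit.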
# Liver carboxylesterase 1 [2] = molecular target: T2, Liver carboxylesterase 1 (Homo sapiens, UniProt P23141); experiment: Inhibition constant against human liver carboxylesterase 1 (hCE1) using nitrophenyl acetate (o-NPA) as substrate
# T2 sequence (P23141 whole entry): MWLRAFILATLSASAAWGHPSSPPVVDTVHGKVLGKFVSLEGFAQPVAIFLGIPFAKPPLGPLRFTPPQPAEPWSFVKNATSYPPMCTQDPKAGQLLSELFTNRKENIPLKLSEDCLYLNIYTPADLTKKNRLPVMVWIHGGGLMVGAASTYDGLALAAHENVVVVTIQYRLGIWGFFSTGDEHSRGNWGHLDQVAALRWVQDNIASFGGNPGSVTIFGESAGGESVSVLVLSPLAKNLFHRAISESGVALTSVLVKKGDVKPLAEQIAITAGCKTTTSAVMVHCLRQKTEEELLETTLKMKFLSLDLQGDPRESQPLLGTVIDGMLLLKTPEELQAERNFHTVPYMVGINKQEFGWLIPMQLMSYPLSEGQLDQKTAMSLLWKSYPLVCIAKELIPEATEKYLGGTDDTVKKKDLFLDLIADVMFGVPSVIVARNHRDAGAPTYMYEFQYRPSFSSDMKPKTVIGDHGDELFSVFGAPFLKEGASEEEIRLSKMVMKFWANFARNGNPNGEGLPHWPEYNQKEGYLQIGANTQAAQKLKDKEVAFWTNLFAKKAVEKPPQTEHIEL
# Acetylcholinesterase = Acetylcholinesterase (Homo sapiens, UniProt P22303); experiment: Inhibition constant against human Acetylcholinesterase (hAcChE) using acetylthiocholine (AcTCh) as substrate
# Chain of Acetylcholinesterase (P22303 whole entry): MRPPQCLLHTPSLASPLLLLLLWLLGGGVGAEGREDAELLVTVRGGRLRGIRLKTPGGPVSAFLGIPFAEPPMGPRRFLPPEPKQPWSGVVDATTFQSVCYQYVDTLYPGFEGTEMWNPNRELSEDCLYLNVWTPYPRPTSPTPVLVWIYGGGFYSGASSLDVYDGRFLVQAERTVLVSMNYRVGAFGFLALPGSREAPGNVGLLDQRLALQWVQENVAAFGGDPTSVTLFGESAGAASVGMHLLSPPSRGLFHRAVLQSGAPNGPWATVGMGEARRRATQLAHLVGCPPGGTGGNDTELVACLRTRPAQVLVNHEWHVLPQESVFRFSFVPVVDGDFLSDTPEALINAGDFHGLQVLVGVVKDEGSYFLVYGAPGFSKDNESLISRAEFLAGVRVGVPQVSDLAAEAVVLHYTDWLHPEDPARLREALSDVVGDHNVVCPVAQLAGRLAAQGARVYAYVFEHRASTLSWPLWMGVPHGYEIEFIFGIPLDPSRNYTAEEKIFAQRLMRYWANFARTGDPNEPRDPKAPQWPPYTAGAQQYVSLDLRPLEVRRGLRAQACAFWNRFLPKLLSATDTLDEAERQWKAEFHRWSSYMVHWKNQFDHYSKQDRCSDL
# Cocaine esterase = molecular target: T3, Cocaine esterase (Homo sapiens, UniProt O00748); experiment: Inhibition constant against human intestinal carboxylesterase 2 (hiCE) using nitrophenyl acetate (o-NPA) as substrate
# T3 sequence (O00748 whole entry): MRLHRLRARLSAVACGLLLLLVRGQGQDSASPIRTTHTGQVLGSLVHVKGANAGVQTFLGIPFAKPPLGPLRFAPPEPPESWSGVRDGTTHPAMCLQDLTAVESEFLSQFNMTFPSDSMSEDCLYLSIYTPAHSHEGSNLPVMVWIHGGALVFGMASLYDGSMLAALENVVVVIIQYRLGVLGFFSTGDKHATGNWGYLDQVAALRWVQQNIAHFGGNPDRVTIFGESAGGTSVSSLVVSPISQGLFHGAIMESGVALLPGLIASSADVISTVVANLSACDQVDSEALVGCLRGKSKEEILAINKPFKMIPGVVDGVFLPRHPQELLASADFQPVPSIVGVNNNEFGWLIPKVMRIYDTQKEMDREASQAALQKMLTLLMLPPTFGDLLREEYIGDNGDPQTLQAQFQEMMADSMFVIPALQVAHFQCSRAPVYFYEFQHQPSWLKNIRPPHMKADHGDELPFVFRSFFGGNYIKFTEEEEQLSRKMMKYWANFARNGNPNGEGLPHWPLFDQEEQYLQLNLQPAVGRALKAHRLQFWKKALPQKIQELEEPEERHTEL
# Liver carboxylesterase 1 [3] = molecular target: T2, Liver carboxylesterase 1; experiment: Inhibition constant against human liver carboxylesterase 1 using o-NPA (nitrophenyl acetate)
# Procedure, shortened: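 Purified hCE1 was assayed in multiwell plates with 3 mM o-nitrophenyl acetate, with enzyme added last. Absorbance change at 420 nm was read every 15 s for 5 min and compared with no-inhibitor wells. Inhibitor concentrations started at 1 pM, and assays were run in duplicate with 50 µM BNPP and DMSO/no-enzyme controls. Ki came from fitting to a partially competitive inhibition equation.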
# Liver carboxylesterase 1 [4] = molecular target: T1, Liver carboxylesterase 1; experiment: Inhibition constant against rabbit liver carboxylesterase using 4-MUA (4-methylumbelliferone acetate)
# Procedure, shortened: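 Pure enzyme (hCE1 or rabbit CE) was incubated with 0.75 mM 4-methylumbelliferone acetate in 50 mM Hepes, pH 7.4. 4-Methylumbelliferone release was read fluorimetrically (excitation 365 nm, emission 460 nm) over 1 min, where the rate was linear. Inhibitor dilution series were run, and Ki was obtained by fitting fractional inhibition to a partially competitive inhibition equation.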
# Liver carboxylesterase 1 [5] = molecular target: T2, Liver carboxylesterase 1; experiment: Inhibition constant against human liver carboxylesterase 1 using 4-MUA (4-methylumbelliferone acetate)
# Procedure, shortened: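 Pure enzyme (hCE1 or rabbit CE) was incubated with 0.75 mM 4-methylumbelliferone acetate in 50 mM Hepes, pH 7.4. Inhibitor dilution series were run, and Ki was obtained by fitting fractional inhibition to a partially competitive inhibition equation.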
# Liver carboxylesterase 1 [6] = molecular target: T1, Liver carboxylesterase 1; experiment: Inhibition constant against rabbit liver carboxylesterase using o-NPA (nitrophenyl acetate); procedure, shortened: as §1
# Liver carboxylesterase 1 [7] = molecular target: T1, Liver carboxylesterase 1; experiment: Inhibition constant against rabbit liver carboxylesterase using CPT-11
# Procedure, shortened: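 Purified rabbit CE was used with CPT-11 as the substrate. CPT-11 and SN-38 were quantified by HPLC with fluorescence detection.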
# Chain of Cholinesterase (P06276 whole entry): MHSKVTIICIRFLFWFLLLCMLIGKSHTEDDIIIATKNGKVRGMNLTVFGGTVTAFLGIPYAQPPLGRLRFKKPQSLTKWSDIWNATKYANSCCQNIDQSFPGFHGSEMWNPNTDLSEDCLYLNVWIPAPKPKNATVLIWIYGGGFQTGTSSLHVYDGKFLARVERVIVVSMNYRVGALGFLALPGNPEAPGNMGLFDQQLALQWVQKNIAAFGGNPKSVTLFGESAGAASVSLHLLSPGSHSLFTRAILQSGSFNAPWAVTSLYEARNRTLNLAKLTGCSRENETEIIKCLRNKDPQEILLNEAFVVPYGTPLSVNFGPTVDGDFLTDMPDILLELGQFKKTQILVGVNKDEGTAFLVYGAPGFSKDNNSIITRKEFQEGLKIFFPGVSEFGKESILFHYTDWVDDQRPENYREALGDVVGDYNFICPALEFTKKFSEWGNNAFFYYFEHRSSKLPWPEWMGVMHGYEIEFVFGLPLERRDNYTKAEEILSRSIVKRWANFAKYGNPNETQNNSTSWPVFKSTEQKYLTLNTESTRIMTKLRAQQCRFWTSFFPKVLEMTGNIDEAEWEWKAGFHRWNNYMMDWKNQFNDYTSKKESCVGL
Ki (Liver carboxylesterase 1 [6]),Compound,Ki (Cholinesterase),Ki (Liver carboxylesterase 1 [1]),Ki (Liver carboxylesterase 1 [2]),Ki (Acetylcholinesterase),Ki (Cocaine esterase),Ki (Liver carboxylesterase 1 [3]),Ki (Liver carboxylesterase 1 [4]),Ki (Liver carboxylesterase 1 [5]),Ki (Liver carboxylesterase 1 [7])
–,O=S(=O)(Cc1ccccc1)c1ccccc1 [BENZYLSULFONYLBENZENE],> 100 µM,> 100 µM,> 100 µM,> 100 µM,> 100 µM,–,–,–,–
–,CC(=O)CC(C)=O,> 100 µM,> 100 µM,> 100 µM,> 100 µM,> 100 µM,–,–,–,–
–,CC1CCCC(=O)C1=O (stereo not drawn),> 100 µM,> 100 µM,> 100 µM,> 100 µM,> 100 µM,–,–,–,–
–,CC(=O)CCC(=O)c1ccccc1,> 100 µM,> 100 µM,> 100 µM,> 100 µM,> 100 µM,–,–,–,–
–,CN(C)c1ccc(C(=O)C(=O)c2ccc(N(C)C)cc2)cc1,–,2.15 µM,–,–,–,–,–,–,–
–,CC1NC(=O)C(=O)OC1C (stereo not drawn),> 100 µM,> 100 µM,> 100 µM,> 100 µM,> 100 µM,–,–,–,–
–,O=C(CC(=O)c1ccccc1)c1ccccc1 [DIBENZOYLMETHANE],> 100 µM,3.95 µM,26 µM,> 100 µM,> 100 µM,–,–,–,–
–,CCCCC(=O)C(C)=O,> 100 µM,> 100 µM,16.9 µM,> 100 µM,> 100 µM,–,–,–,–
–,CC(=O)C(C)=O [BUTANEDIONE],> 100 µM,> 100 µM,> 100 µM,> 100 µM,> 100 µM,–,–,–,–
–,O=C1C=CC(=O)C=C1 [BENZOQUINONE],2.05 µM,> 100 µM,> 100 µM,0.955 µM,> 100 µM,–,–,–,–
–,CN(C)c1ccc(C(O)C(=O)c2ccccc2)cc1 (stereo not drawn),> 100 µM,> 100 µM,> 100 µM,> 100 µM,> 100 µM,–,–,–,–
–,"Oc1nc2cc(Cl)c(Cl)cc2nc1O [2,3-DIHYDROXY-6,7-DICHLOROQUINOXALINE]",> 100 µM,> 100 µM,> 100 µM,> 100 µM,> 100 µM,–,–,–,–
–,COC(OC)(C(=O)c1ccccc1)c1ccccc1,> 100 µM,> 100 µM,15.3 µM,> 100 µM,> 100 µM,–,–,–,–
–,O=C(c1ccccc1)C(O)c1ccccc1 (stereo not drawn) [BENZOIN],–,> 100 µM,–,–,–,–,–,–,–
0.0095 µM,O=C(C(=O)c1ccc(Cl)cc1)c1ccc(Cl)cc1,–,0.0095 µM,0.182 µM,–,–,0.182 µM,0.0013 µM,1.6 nM,0.043 µM
–,O=C1C(=O)C(Cl)=C(Cl)C(Cl)=C1Cl,3.2 µM,1.03 µM,5.44 µM,1.67 µM,0.875 µM,–,–,–,–
–,O=C1CCCC(=O)C1,> 100 µM,> 100 µM,> 100 µM,> 100 µM,> 100 µM,–,–,–,–
–,O=C(c1ccccc1)c1ccccc1 [BENZOPHENONE],> 100 µM,> 100 µM,> 100 µM,–,> 100 µM,–,–,–,–
–,[O-][S+](Cc1ccccc1)Cc1ccccc1,> 100 µM,> 100 µM,> 100 µM,> 100 µM,> 100 µM,–,–,–,–

Ki (Liver carboxylesterase 1 [6]),Compound,Ki (Cholinesterase),Ki (Liver carboxylesterase 1 [1]),Ki (Liver carboxylesterase 1 [2]),Ki (Acetylcholinesterase),Ki (Cocaine esterase),Ki (Liver carboxylesterase 1 [3]),Ki (Liver carboxylesterase 1 [4]),Ki (Liver carboxylesterase 1 [5]),Ki (Liver carboxylesterase 1 [7])
–,O=C(C(=O)c1ccc(Br)cc1)c1ccc(Br)cc1,–,0.0041 µM,–,–,–,–,0.00017 µM,0.029 nM,0.025 µM
–,O=C(C(=O)c1ccc(C(=O)C(=O)c2ccccc2)cc1)c1ccccc1,–,0.0061 µM,–,–,–,–,0.0021 µM,–,0.0141 µM
–,OC(c1ccccc1)C(O)c1ccccc1 (stereo not drawn),> 100 µM,> 100 µM,> 100 µM,> 100 µM,> 100 µM,–,–,–,–
–,COc1ccc(C(=O)C(O)c2ccc(OC)cc2)cc1 (stereo not drawn),> 100 µM,13.9 µM,> 100 µM,> 100 µM,> 100 µM,–,–,–,–
–,CC1C(=O)CCCC1=O,> 100 µM,> 100 µM,> 100 µM,> 100 µM,> 100 µM,–,–,–,–
–,Cc1ccc(C(=O)C(=O)c2ccccc2)cc1C,–,0.108 µM,–,–,–,0.0991 µM,0.0044 µM,18.8 nM,0.24 µM
–,O=S(=O)(Cc1ccccc1)Cc1ccccc1,> 100 µM,> 100 µM,> 100 µM,> 100 µM,> 100 µM,–,–,–,–
–,O=C1C(Cl)=C(Cl)C(=O)C(Cl)=C1Cl [CHLORANIL],0.268 µM,0.0548 µM,0.0839 µM,0.163 µM,–,–,–,–,–
–,CC1CC(C)(C)CC(=O)C1=O (stereo not drawn),> 100 µM,> 100 µM,> 100 µM,> 100 µM,> 100 µM,–,–,–,–
–,"CCC(=O)C(C)=O [2,3-PENTANEDIONE]",> 100 µM,> 100 µM,> 100 µM,> 100 µM,> 100 µM,–,–,–,–
–,CC1C(=O)CCC1=O,> 100 µM,> 100 µM,> 100 µM,> 100 µM,> 100 µM,–,–,–,–
–,O=C1CCCCC1=O,> 100 µM,> 100 µM,> 100 µM,> 100 µM,> 100 µM,–,–,–,–
–,CC(=O)C(=O)c1ccccc1,> 100 µM,4.93 µM,5.27 µM,> 100 µM,–,–,–,–,–
–,Cc1ccc(C(=O)C(=O)c2ccccc2)cc1[N+](=O)[O-],–,0.0119 µM,–,–,–,0.295 µM,0.004 µM,7.5 nM,0.0241 µM
–,O=C(C(=O)c1ccc(Cl)cc1)c1ccccc1,–,0.0239 µM,–,–,–,0.0474 µM,0.0017 µM,5.4 nM,0.0525 µM
–,O=C(O)c1ccc(C(=O)c2ccccc2)cc1,> 100 µM,> 100 µM,> 100 µM,> 100 µM,> 100 µM,–,–,–,–
–,CC(C)(C)C1=CC(=O)C(=O)C(C(C)(C)C)=C1,> 100 µM,0.736 µM,0.0886 µM,> 100 µM,1.35 µM,–,–,–,–
–,CC1CCC(=O)C1=O (stereo not drawn),> 100 µM,15.7 µM,> 100 µM,> 100 µM,> 100 µM,–,–,–,–

# From ChEMBL document CHEMBL1143603, “Identification and characterization of novel benzil (diphenylethane-1,2-dione) analogues as inhibitors of mammalian carboxylesterases” (J Med Chem, 2005)
